Assay results published in article PMC9054602 (RSC Advances, 2020).

Legend:
PRRSV GD-XH strain = experiment: Antiviral activity by indirect immunofluorescence assay; type: cell-based, porcine reproductive and respiratory syndrome virus; details: MARC-145 cells; for EC50: Porcine reproductive and respiratory syndrome virus, MARC145, PRRSV GD-XH (0.05 MOI), IFA at 48 hpi; for Selectivity index (SI): ratio of CC50 to EC50, PRRSV GD-XH
PRRSV CH-1a strain = experiment: Antiviral activity by IFA, PRRSV CH-1a in MARC-145 cells; type: cell-based; details: Porcine reproductive and respiratory syndrome virus, MARC145
Method in brief: (§1)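 MARC-145 monolayers infected at 0.05 MOI for 2 h at 37 °C. Inoculum removed and fresh medium with serial compound concentrations added. Cells then fixed in 4% paraformaldehyde, permeabilized with Triton X-100, blocked with BSA and stained for N protein (mAb 4A5, 1:400, 4 °C overnight), with Alexa 568 secondary and DAPI. Red and blue ODs digitized; protection % derived against DMSO wells. EC50 by nonlinear regression; three independent experiments.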

PRRSV VR2332 strain = experiment: Antiviral activity by IFA, PRRSV VR2332 in MARC-145 cells; type: cell-based; details: Porcine reproductive and respiratory syndrome virus, MARC145
Method in brief: as §1

PRRSV NADC30-like strain = experiment: Antiviral activity by IFA, PRRSV NADC30-like in MARC-145 cells; type: cell-based; details: Porcine reproductive and respiratory syndrome virus, MARC145
Method in brief: as §1

EC50 (PRRSV GD-XH strain) [µM]	EC50 (PRRSV CH-1a strain) [µM]	EC50 (PRRSV VR2332 strain) [µM]	EC50 (PRRSV NADC30-like strain) [µM]	Compound	Selectivity index (SI) (PRRSV GD-XH strain)
23.7 ± 3.1	31.5 ± 2.8	22.3 ± 3.1	16.8 ± 2.1	NC(=O)c1ncn([C@@H]2O[C@H](CO)[C@@H](O)[C@H]2O)n1 [Ribavirin]	>27
8.03 ± 0.93	11.3 ± 0.78	5.66 ± 0.52	5.03 ± 0.35	C[C@H]1[C@H](C)CC[C@]2(C(=O)O)CC[C@]3(C)C(=CC[C@@H]4[C@@]5(C)CC[C@H](O)C(C)(C)[C@@H]5CC[C@]43C)[C@H]12 [UA, Ursolic acid]	8.1
